For 38 sequences, folding enthalpy and Tm results are on record in the array DNA melting data of Ke et al. (doi:10.1101/2024.01.08.574731).

Data set [1] is described as follows: folding enthalpy; higher = less favourable; fluorescence melt of hairpins on a sequencing array, two-state fit. As to conditions: sodium 0.088 M. The essentials:
(§1)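 Two-state fits, bootstrapped, provided melting temperature and folding enthalpy from Cy3 fluorescence normalised to pre-quench Cy3 and to control constructs. Library hairpins with annealed Cy3 and quencher oligos were imaged on a sequenced MiSeq flow cell in 50 mM Na-HEPES pH 8.0, 25 mM NaCl, at 2.5 °C intervals up to 60 °C. Four replicates were combined with inverse-variance weighting. A 9.35 °C upward shift was applied to fitted temperatures to match UV melts.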

A short description of data set [2]: melting temperature; fluorescence melt of hairpins on a sequencing array, two-state fit, raised by 9.35 °C to match UV melts. As to conditions: sodium 0.088 M. The procedure, abridged:
as §1

In the case of GATCCCGAAAGGGTAATC ((((((....)))..))), in data set [1], the folding enthalpy was -10.8 kcal/mol. For the same sequence, the Tm in data set [2] amounted to 31.2 °C.

Consider GATCCCGATTGGGATC ((((((....)))))), for which the folding enthalpy in data set [1] is -36 kcal/mol. Also, the Tm in data set [2] is 59.1 °C.

In the case of GATCCCGCGGGGATC ((((((...)))))), in data set [1], the folding enthalpy is -31.2 kcal/mol. Moreover, in data set [2], the Tm was 61 °C.

As to GATCCCGGAAACGGGGTC ((.((((....)))).)), the folding enthalpy in data set [1] was -25.8 kcal/mol. Besides, the Tm in data set [2] was 57.6 °C.

For GATCCCGGGCGGGATC ((((((....)))))), the folding enthalpy in data set [1] was -40.1 kcal/mol. Further, the Tm in data set [2] was found to be 61.1 °C.

As to GATCCCGGGGGGATC ((((((...)))))), in data set [1], the folding enthalpy is -35.4 kcal/mol. Besides, the Tm in data set [2] was 61.6 °C.

Regarding GATCCCGTGGGGATC ((((((...)))))), the folding enthalpy in data set [1] is -32.4 kcal/mol. Moreover, the Tm in data set [2] was determined as 64.5 °C.

For the sequence GATCCCTACTGGGATC ((((((....)))))), the folding enthalpy in data set [1] is -37.7 kcal/mol. Further, the Tm in data set [2] was 64.4 °C.

Regarding GATCCCTAGCGGGATC ((((((....)))))), the folding enthalpy in data set [1] is -34.5 kcal/mol. For the same sequence, the Tm in data set [2] amounted to 59.1 °C.

As to GATCCCTAGTGGGATC ((((((....)))))), in data set [1], the folding enthalpy was -38.7 kcal/mol. Also, the Tm in data set [2] was 57 °C.

Regarding GATCCCTCAGGGATC ((((((...)))))), the folding enthalpy in data set [1] was -37.2 kcal/mol. In addition, the Tm in data set [2] is 65 °C.

Take GATCCCTCCGGGATC ((((((...)))))): the folding enthalpy in data set [1] was -44.2 kcal/mol. In addition, the Tm in data set [2] came out at 67.7 °C.

In the case of GATCCCTCGGGGGATC ((((((....)))))), in data set [1], the folding enthalpy was -37.4 kcal/mol. Further, the Tm in data set [2] came to 61.2 °C.

Turning to GATCCCTCTGGGGATC ((((((....)))))), the folding enthalpy in data set [1] is -39.1 kcal/mol. Moreover, the Tm in data set [2] was 61.5 °C.

On to GATCCCTGCGGGGATC ((((((....)))))), for which the folding enthalpy in data set [1] was -45.6 kcal/mol. In addition, the Tm in data set [2] was determined as 62 °C.

For the sequence GATCCCTGGCGGGATC ((((((....)))))), the folding enthalpy in data set [1] was -37.2 kcal/mol. The Tm in data set [2] turned out to be 59.1 °C.

For the sequence GATCCCTGGGGGATC ((((((...)))))), the folding enthalpy in data set [1] is -40.5 kcal/mol. Moreover, in data set [2], the Tm was 62.2 °C.

Regarding GATCCCTGGGGGGATC ((((((....)))))), the folding enthalpy in data set [1] is -37.2 kcal/mol. Moreover, the Tm in data set [2] was found to be 63.9 °C.

Take GATCCCTGTGGGGATC ((((((....)))))): the folding enthalpy in data set [1] was -41.6 kcal/mol. Moreover, in data set [2], the Tm was determined as 65.3 °C.

GATCCCTTAGGGGATC ((((((....)))))): the folding enthalpy in data set [1] is -43.7 kcal/mol. In addition, the Tm in data set [2] came to 61.3 °C.

Take GATCCCTTATGGGATC ((((((....)))))): the folding enthalpy in data set [1] is -36.5 kcal/mol. Moreover, in data set [2], the Tm came to 65.4 °C.

Consider GATCCCTTCGGGGATC ((((((....)))))), for which, in data set [1], the folding enthalpy is -39.8 kcal/mol. For the same sequence, the Tm in data set [2] worked out at 65.2 °C.

As to GATCCCTTGTGGGATC ((((((....)))))), in data set [1], the folding enthalpy was -31 kcal/mol. In data set [2], the Tm was determined as 62.4 °C.

As to GATCCCTTTAGGGATC ((((((....)))))), the folding enthalpy in data set [1] is -39.3 kcal/mol. For the same sequence, the Tm in data set [2] is 68.9 °C.

For GATCCGAAAACGGATC ((((((....)))))), the folding enthalpy in data set [1] is -37 kcal/mol. The Tm in data set [2] came to 52.6 °C.

GATCCGAAGCGGATC ((((((...)))))): the folding enthalpy in data set [1] was -37 kcal/mol. Also, the Tm in data set [2] was determined as 55.4 °C.

With GATCCGAAGTCGGATC ((((((....)))))), the folding enthalpy in data set [1] was -39.9 kcal/mol. For the same sequence, the Tm in data set [2] amounted to 56.2 °C.

With GATCCGACAACGGATC ((((((....)))))), the folding enthalpy in data set [1] is -35 kcal/mol. Moreover, the Tm in data set [2] was 57 °C.

On to GATCCGACACCGGATC ((((((....)))))), for which the folding enthalpy in data set [1] is -37.4 kcal/mol. For the same sequence, in data set [2], the Tm is 55.4 °C.

With GATCCGACAGCGGATC ((((((....)))))), the folding enthalpy in data set [1] is -34.2 kcal/mol. Besides, in data set [2], the Tm was 54 °C.

Consider GATCCGACGAAAGTCATC (((..(((....)))))), for which the folding enthalpy in data set [1] is -9.01 kcal/mol. Also, in data set [2], the Tm is 25.9 °C.

For GATCCGACGGCGGATC ((((((....)))))), the folding enthalpy in data set [1] is -48 kcal/mol. The Tm in data set [2] was determined as 57.8 °C.

For the sequence GATCCGAGACGGATC ((((((...)))))), the folding enthalpy in data set [1] is -39.9 kcal/mol. In data set [2], the Tm amounted to 55.8 °C.

As for GATCCGAGCTCGGATC ((((((....)))))), the folding enthalpy in data set [1] was -37.3 kcal/mol. For the same sequence, the Tm in data set [2] was 63 °C.

For GATCCGAGGTCGGATC ((((((....)))))), the folding enthalpy in data set [1] is -38.8 kcal/mol. Moreover, in data set [2], the Tm turned out to be 58.3 °C.

With GATCCGAGTCGGATC ((((((...)))))), the folding enthalpy in data set [1] is -35 kcal/mol. In addition, the Tm in data set [2] worked out at 59.5 °C.

Turning to GATCCGAGTTCGGATC ((((((....)))))), the folding enthalpy in data set [1] is -47.4 kcal/mol. Moreover, the Tm in data set [2] amounted to 58.5 °C.

Consider GATCCGATACCGGATC ((((((....)))))), for which, in data set [1], the folding enthalpy was -29.9 kcal/mol. In addition, the Tm in data set [2] was 57 °C.
